Assay outcomes deposited in PubChem by several laboratories.
PGE2 EP2 inh: blocks the human prostaglandin E2 receptor EP2; inhibition, % at 25 µM; P43116; C6 glioma cells expressing human EP2, cAMP TR-FRET; cells stimulated with saturating PGE2; 0.52% of 260,000 active;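 active means percent inhibition above 40 after rounding to a whole number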;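 further: rat C6 glioma host cells with rolipram phosphodiesterase inhibitor present; the protocol text gives 20 µM as final concentration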
TbHK1 inh: T. brucei hexokinase 1 inhibition. inhibition, % at 10 µM. AID 1430. recombinant TbHK1, G6PDH-coupled NADH A340. 0.11% of 220,000 active;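 active means inhibition of 50% or more in the single-dose primary screen; inactive means inhibition below 50%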
HKDC1 inhibitor: HKDC1 (human) hexokinase inhibition; recombinant HKDC1, G6PDH/diaphorase resazurin coupled fluorescence; Q2TB90; inhibition, % at 20 µM; 0.16% of 340,000 active;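 active means inhibition above about 35% when tested at 20 µM, limit read from the data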;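 further: plate controls were DMSO wells with enzyme for no effect and DMSO wells lacking enzyme for full effect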
Target sequence (Q2TB90 whole entry, looked up): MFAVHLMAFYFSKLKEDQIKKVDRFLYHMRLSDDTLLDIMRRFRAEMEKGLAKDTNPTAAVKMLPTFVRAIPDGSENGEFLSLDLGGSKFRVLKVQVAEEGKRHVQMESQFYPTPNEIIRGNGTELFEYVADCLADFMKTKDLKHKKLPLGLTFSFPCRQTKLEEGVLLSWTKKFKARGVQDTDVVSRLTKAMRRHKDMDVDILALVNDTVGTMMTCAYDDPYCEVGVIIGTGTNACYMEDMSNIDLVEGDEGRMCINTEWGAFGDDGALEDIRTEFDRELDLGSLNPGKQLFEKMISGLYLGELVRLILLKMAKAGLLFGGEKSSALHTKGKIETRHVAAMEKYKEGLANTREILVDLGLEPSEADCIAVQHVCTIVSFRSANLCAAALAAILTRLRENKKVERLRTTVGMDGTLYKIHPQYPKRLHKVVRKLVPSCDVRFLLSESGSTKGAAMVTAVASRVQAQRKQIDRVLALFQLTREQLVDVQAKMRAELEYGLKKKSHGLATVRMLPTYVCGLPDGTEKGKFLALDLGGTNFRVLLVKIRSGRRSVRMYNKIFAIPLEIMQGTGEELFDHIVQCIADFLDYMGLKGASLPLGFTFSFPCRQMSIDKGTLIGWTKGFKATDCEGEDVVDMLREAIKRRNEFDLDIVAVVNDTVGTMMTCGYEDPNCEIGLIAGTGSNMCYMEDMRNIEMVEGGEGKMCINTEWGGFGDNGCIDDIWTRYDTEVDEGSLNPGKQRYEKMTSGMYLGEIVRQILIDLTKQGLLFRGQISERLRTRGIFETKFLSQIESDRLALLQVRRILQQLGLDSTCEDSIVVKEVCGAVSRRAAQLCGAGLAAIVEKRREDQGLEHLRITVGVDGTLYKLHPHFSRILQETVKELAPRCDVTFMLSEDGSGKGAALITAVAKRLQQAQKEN
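Test system: recombinant HKDC1 (HK5) hexokinase enzyme, produced in-house; Amount: enzyme 5 µg/mL final; Buffer or medium: Tris pH 8.0 buffer with MgCl2, Tween-20, BSA, BME; Reagent: glucose and ATP substrates; Doses: 20 µM test compound, 1% DMSO; Incubation: 90 min reaction incubation at room temperature, dark; Detection: resorufin fluorescence at 613 nm.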
EP2 modulator: modulators of human EP2 prostaglandin E2 receptor; EP2-expressing cells, cAMP HTRF FRET, PGE2 co-stimulation; induction, % at 25 µM; 0.83% of 260,000 active;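 active means compounds whose cAMP rise, as percent of the full-agonist control response, exceeds 60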;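 further: rat C6 glioma line stably carrying human EP2 under a CMV promoter; the protocol text gives 20 µM as final concentration; 100% = response of wells given 1 µM PGE2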
PfG6PD inh: PfG6PD (Plasmodium falciparum) enzyme inhibition | PfGluPho enzyme, NADPH resazurin-diaphorase fluorescence | 0.78% of 350,000 active | inhibition, % at 20 µM;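 active means inhibition reaching at least a set limit at 20 µM in the primary screen, cut at about 59% in these data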;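 further: 0% = DMSO wells with substrate and 100% = DMSO wells lacking glucose-6-phosphate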
PHOSPHO1 inh: inhibitors of human PHOSPHO1 phosphatase; 1.1% of 290,000 active; inhibition, % at 13.3 µM; Q8TCT1; recombinant PHOSPHO1, absorbance phosphatase assay; AID 1565; in the data active means inhibition above about 60%
PfG6PD confirm: confirmation of Plasmodium falciparum G6PD inhibitors | shares compounds with PfG6PD inh | recombinant PfGluPho, NADPH-diaphorase-resazurin fluorescence | inhibition, % at 20 µM | 34% of 2,400 active;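 active means inhibition of at least 50% at 20 µM in any single replicate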;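 further: 0% = DMSO with substrate and 100% = DMSO lacking glucose-6-phosphate substrate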
Diaph ctr 10uM: diaphorase inhibition or oxidation at 10 uM NADPH | shares compounds with PfG6PD inh | 39% of 820 active | inhibition, % at 20 µM | diaphorase-coupled resazurin reduction, fluorescence, NADPH 10 uM;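 active means average inhibition reaching 50% or more with the compound at 20 µM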;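 further: resorufin red fluorescence formed as diaphorase reduces resazurin using NADPH; 0% = DMSO with enzyme and 100% = DMSO without enzyme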
Diaph ctr 30uM: diaphorase inhibition or oxidation at 30 uM NADPH; Diaphorase/resazurin coupled assay, resorufin fluorescence; inhibition, % at 20 µM; shares compounds with PfG6PD inh; 29% of 820 active;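 active means inhibition averaging 50% or more, tested at 20 µM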;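 further: 0% = DMSO with enzyme and 100% = DMSO wells lacking diaphorase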
Starred values were filed as active, the others as inactive; · = no result given; ! = a repeat was not active. Sampled rows, rich in hits. Any-hit rate of the full collection: about 2.5%.

SMILES	PGE2 EP2 inh	TbHK1 inh	HKDC1 inhibitor	EP2 modulator	PfG6PD inh	PHOSPHO1 inh	PfG6PD confirm	others
CCn1cc(C(=O)N2CCC(n3c(C)nc4sc(C)c(C)c4c3=O)CC2)c(C)n1	8	·	·	-16	·	·	·
Cc1ccc(OCCCn2cc(C#N)c3ccccc32)cc1	8	15	-1	9	68*	3	8
COc1cc(SC)ccc1C(=O)Nc1ccc(C)cc1C	6	4	5	-6	24	0	·
CCOC(=O)CSc1nc2nc(Cl)c(Cl)nc2[nH]1	·	·	·	·	81*	·	47
CCn1c(N2CCC(C(=O)Nc3ccc(N4CCOCC4)cc3)CC2)nc2ccccc21	7	·	·	-12	·	·	·
CCOc1ccc(-c2c(=O)n(OCc3ccccc3Br)c3ccccc3[n+]2[O-])c(OCC)c1	18	-6	0	33	20	21	·
Cc1ccc(S(=O)(=O)Oc2cccc(/C=N/Nc3ccc(C(=O)O)cc3)c2)cc1	16	-49	7	-27	98*	36	67*	Diaph ctr 10uM=60*;Diaph ctr 30uM=49
COc1cc(Cn2ncc3cccn3c2=O)cc(OC)c1OC	7	·	·	2	·	·	·
C=CCn1c(SC(C)C(C)=O)nc2c1c(=O)n(C)c(=O)n2C (stereo not given)	5	·	·	20	·	·	·
COc1cc(OC)c(OC)cc1/C=C/c1ccnc2ccccc12	·	·	4	·	87*	·	14
O=C(Nc1nnc(S(=O)(=O)N2CCOCC2)s1)c1ccc(F)cc1	·	·	-5	·	86*	-14	56*	Diaph ctr 10uM=30;Diaph ctr 30uM=45
O=C(Nc1ccccc1Cl)N(Cc1ccco1)Cc1cc2cc3c(cc2[nH]c1=O)OCCO3	8	·	·	11	·	·	·
CCc1nc2ccccc2n1CC(=O)N1CCC(C(=O)c2nccs2)CC1	·	·	·	-32	·	·	·
COc1cc(C(=O)N2CCCC(c3nc(-c4ccc(F)cc4)no3)C2)cc(OC)c1OC (stereo not given)	9	·	·	12	·	·	·
COC(=O)c1ccc(CCc2cc(O)ccc2O)cc1	47*	·	27	-5	59	·	10
Cc1ccc(S(=O)(=O)Nc2ccc3[nH]c(=O)[nH]c3c2)c(C)c1	2	-3	11	-16	49	45	20
Cn1ccnc1C1(O)CC2CCC(C1)N2C(=O)C1CC1 (stereo not given)	8	·	·	-19	·	·	·
Clc1ccc(-c2cc3ccccc3nc2N2CCOCC2)cc1	7	-10	-2	54	-11	32	·
CC(C)C(=O)N1CCN(c2ccc(NC(=O)c3cccnc3)cc2Cl)CC1	3	·	·	-5	·	·	·
CCOc1cc(/C=N/O)ccc1OCc1ccc(C)cc1	13	38	-6	18	66*	20	42
Cc1ccc(-n2c(N)c(C(=O)Nc3ccccc3F)sc2=S)cc1C	6	1	-3	-36	70*	2	-3
O=C1C(=C(c2ccccc2)N2CCOCC2)Cc2ccccc21	·	·	·	·	66*	·	22
CN(C)c1ccc(NC(=S)c2ccc3ccccc3n2)cc1	·	·	-17	·	67*	7	37
COc1ccc(/C=N/Nc2nnc(C)n2N)cc1OC(C)=O	·	·	0	·	55	1	·
Cc1[nH]c2ccccc2c1-c1csc(N)n1	8	·	-2	-106	2	34	·
SMILES	PGE2 EP2 inh	TbHK1 inh	HKDC1 inhibitor	EP2 modulator	PfG6PD inh	PHOSPHO1 inh	PfG6PD confirm	others
Cc1sc(NC(=O)c2ccccc2)c(C(=O)NC(C)C)c1C	7	-5	-10	2	6	-5	·
O=[N+]([O-])c1ccc(COc2ccc(Br)cc2CN2CCOCC2)cc1	8	-3	-5	5	65*	8	24
Cc1ccc(-c2csc(NC(=O)c3ccccc3F)c2C(=O)O)cc1	·	·	14	·	73*	37	51*	Diaph ctr 10uM=36;Diaph ctr 30uM=40
Cc1ccc2cc(/C=C(\C#N)C(N)=O)c(N3CCCCC3)nc2c1	13	-8	9	22	23	-2	·
CN(C)S(=O)(=O)c1ccc(N2CCC(CNC(=O)C3CCCO3)CC2)cc1 (stereo not given)	6	·	·	-31	·	·	·
Cc1ccc(N2CCN(S(=O)(=O)c3nnc(NC(=O)c4ccccc4)s3)CC2)cc1	·	·	-5	·	14	-9	·
Cc1ccc(-n2c(C)cc(C(=O)CSc3nncs3)c2C)cc1	7	-1	-9	-4	62*	89*	23
Cc1ccc(-c2nnn(C3CCN(C(=O)Cc4n[nH]c(=O)c5ccccc45)CC3)n2)cc1	·	·	·	-65	·	·	·
O=C(CC(=O)N/N=C/c1c(F)cccc1Cl)NCc1ccccc1	12	1	-2	-6	77*	14	67*	Diaph ctr 10uM=62*;Diaph ctr 30uM=52*
CS(=O)(=O)c1cnc2ncnn2c1C1CCCN(C(=O)c2cccnc2)C1 (stereo not given)	·	·	·	-22	·	·	·
COCCn1nnnc1C(c1cc2cc(OC)c(OC)cc2[nH]c1=O)N1CCN(c2ccc(O)cc2)CC1 (stereo not given)	4	-27	6	17	65*	-3	56*	Diaph ctr 10uM=7;Diaph ctr 30uM=-3
COc1ccccc1-n1c(CNC(=O)c2cccc([N+](=O)[O-])c2C)n[nH]c1=S	7	-7	-1	33	44	-3	·
COc1cc(SC)ccc1C(=O)Nc1ccc2ncccc2c1	·	·	-2	·	81*	18	12
O=C1Nc2ccccc2C(=O)C1(Cl)Cc1ccccc1 (stereo not given)	112*	-5	7	-19	70*	-63	66*	Diaph ctr 10uM=-2;Diaph ctr 30uM=-6
Cc1ccccc1NC(=O)CSCC(=O)Nc1ccccc1C	7	-7	-3	-1	-5	-14	·
O=c1[nH]c2cc3c(cc2cc1CN(Cc1cccnc1)Cc1nnnn1Cc1ccco1)OCCO3	3	-33	5	-3	27	49	·
Cc1ccc(-c2csc(NC(=O)c3ccc(F)cc3)c2C(=O)O)cc1	·	·	22	·	88*	14	44
CCCn1c(SCC(=O)Nc2ccc(C)cc2C)nnc1-c1ccncc1	8	·	·	-17	·	·	·
O=C(COc1cccc(C(F)(F)F)c1)N1CCN(c2ccc(O)cc2)CC1	6	-2	7	-34	61*	21	1
CCSc1nnc(NC(=O)c2ccc3c(c2)OCO3)s1	7	-24	-1	1	85*	0	74*	Diaph ctr 10uM=68*;Diaph ctr 30uM=68*
CCC[n+]1cccc(C(=O)c2ccccc2)c1	8	·	·	15	·	·	·
Cc1nc2ccc(Nc3nc4cc(S(=O)(=O)N5CCOCC5)ccc4o3)cc2s1	8	-19	1	-14	93*	92*	54*	Diaph ctr 10uM=19;Diaph ctr 30uM=24
CCn1c(SCc2nc3scc(-c4ccccc4)c3c(=O)[nH]2)nnc1-c1cccs1	1	3	9	6	47	-5	49*	Diaph ctr 10uM=49;Diaph ctr 30uM=43
CN(C)c1ccc(/C=C/c2ccc3c4ccccc4ccc3[n+]2-c2ccccc2)cc1	19	15	26	-50	66*	45	68*	Diaph ctr 10uM=-16;Diaph ctr 30uM=-4
